# “And” between values parts separate entries of the source, which are not always exact repeats. Equal entries are not always repeated.
# Key:
# HEK-293T = assay: Multiplex assay against HEK293T; format: toxicity, cell-based; settings: human
# Method in brief: (§1)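 Per cents of healthy-nucleus cells form the tubulin, mitochondrial-mass and membrane-permeability phenotype values. Live cells were stained at seeding with Hoechst33342, BioTracker Green Microtubule Cytoskeleton Dye, MitoTracker Red and Annexin V Alexa Fluor 680. After compound addition they were imaged on a CQ1 microscope at 37°C and 5% CO2, and CellPathfinder machine-learning gating split them into Hoechst high-intensity objects or normal cells, normal cells into healthy, pyknosed or fragmented nuclei, and pyknosed cells into mitotic or apoptotic.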
# Fibroblast = assay: Multiplex assay against human fibroblast; format: toxicity, cell-based; method in brief: as §1
# [1] = 24 h, 1 µM, compound concentration 1 uM
# [2] = 24 h, 10 µM, compound concentration 10 uM
# [3] = 48 h, 1 µM, compound concentration 1 uM
# [4] = 48 h, 10 µM, compound concentration 10 uM
# [5] = 12 h, 1 µM, compound concentration 1 uM
# [6] = 12 h, 10 µM, compound concentration 10 uM
smiles,measurement,setting,value
CN1C[C@H](C(=O)N[C@]2(C)O[C@@]3(O)[C@@H]4CCCN4C(=O)[C@H](Cc4ccccc4)N3C2=O)C[C@@H]2c3cccc4[nH]cc(c34)C[C@H]21.CS(=O)(=O)O [DIHYDROERGOTAMINE MESYLATE],Total Cell Count,HEK-293T; [1],621 and 341
same,Population Apoptotic (%),HEK-293T; [2],27% and 32%
same,Population Fragmented Nuclei (%),HEK-293T; [2],10% and 9%
same,Population Healthy Nuclei (%),HEK-293T; [2],76% and 84%
same,Population Hoechst High Intensity Objects (%),HEK-293T; [2],5% and 6%
same,Population Membrane Permeable-Phenotype (%),HEK-293T; [2],0%
same,Population Mitochondria Different-Phenotype (%),HEK-293T; [2],33% and 39%
same,Population Mitotic Cells (%),HEK-293T; [2],72% and 67%
same,Population Normal (%),HEK-293T; [2],94% and 93%
same,Population Pyknosed Nuclei (%),HEK-293T; [2],13% and 6%
same,Population Tubulin-Different-Phenotype (%),HEK-293T; [2],26% and 16%
same,Total Cell Count,HEK-293T; [2],480 and 567
same,Population Apoptotic (%),HEK-293T; [3],29% and 28%
same,Population Fragmented Nuclei (%),HEK-293T; [3],14% and 12%
same,Population Healthy Nuclei (%),HEK-293T; [3],78% and 82%
same,Population Hoechst High Intensity Objects (%),HEK-293T; [3],2%
same,Population Membrane Permeable-Phenotype (%),HEK-293T; [3],1% and 0%
same,Population Mitochondria Different-Phenotype (%),HEK-293T; [3],17% and 23%
same,Population Mitotic Cells (%),HEK-293T; [3],70% and 71%
same,Population Normal (%),HEK-293T; [3],97%
same,Population Pyknosed Nuclei (%),HEK-293T; [3],6% and 5%
same,Population Tubulin-Different-Phenotype (%),HEK-293T; [3],11% and 9%
same,Total Cell Count,HEK-293T; [3],1011 and 524
same,Population Apoptotic (%),HEK-293T; [4],22% and 31%
same,Population Fragmented Nuclei (%),HEK-293T; [4],15%
same,Population Healthy Nuclei (%),HEK-293T; [4],76% and 77%
same,Population Hoechst High Intensity Objects (%),HEK-293T; [4],2% and 1%
same,Population Membrane Permeable-Phenotype (%),HEK-293T; [4],0%
same,Population Mitochondria Different-Phenotype (%),HEK-293T; [4],20% and 21%
same,Population Mitotic Cells (%),HEK-293T; [4],77% and 68%
same,Population Normal (%),HEK-293T; [4],97% and 98%
same,Population Pyknosed Nuclei (%),HEK-293T; [4],7% and 6%
same,Population Tubulin-Different-Phenotype (%),HEK-293T; [4],12% and 11%
same,Total Cell Count,HEK-293T; [4],778 and 793
same,Population Apoptotic (%),Fibroblast; [5],25% and 47%
same,Population Fragmented Nuclei (%),Fibroblast; [5],13% and 32%
same,Population Healthy Nuclei (%),Fibroblast; [5],70% and 51%
same,Population Hoechst High Intensity Objects (%),Fibroblast; [5],1% and 7%
same,Population Membrane Permeable-Phenotype (%),Fibroblast; [5],1% and 6%
same,Population Mitochondria Different-Phenotype (%),Fibroblast; [5],1% and 5%
same,Population Mitotic Cells (%),Fibroblast; [5],75% and 52%
same,Population Normal (%),Fibroblast; [5],98% and 92%
same,Population Pyknosed Nuclei (%),Fibroblast; [5],16%
same,Population Tubulin-Different-Phenotype (%),Fibroblast; [5],23% and 31%
same,Total Cell Count,Fibroblast; [5],127 and 155
same,Population Apoptotic (%),Fibroblast; [6],57% and 31%
same,Population Fragmented Nuclei (%),Fibroblast; [6],27% and 33%
same,Population Healthy Nuclei (%),Fibroblast; [6],65% and 45%
same,Population Hoechst High Intensity Objects (%),Fibroblast; [6],0% and 8%
same,Population Membrane Permeable-Phenotype (%),Fibroblast; [6],0% and 2%
same,Population Mitochondria Different-Phenotype (%),Fibroblast; [6],5% and 0%
same,Population Mitotic Cells (%),Fibroblast; [6],42% and 68%
same,Population Normal (%),Fibroblast; [6],100% and 91%
same,Population Pyknosed Nuclei (%),Fibroblast; [6],7% and 21%
same,Total Cell Count,Fibroblast; [6],92 and 114
same,Population Apoptotic (%),Fibroblast; [1],38% and 47%
same,Population Fragmented Nuclei (%),Fibroblast; [1],14% and 30%
same,Population Healthy Nuclei (%),Fibroblast; [1],75% and 56%
same,Population Hoechst High Intensity Objects (%),Fibroblast; [1],1% and 4%
same,Population Membrane Permeable-Phenotype (%),Fibroblast; [1],0% and 7%
same,Population Mitochondria Different-Phenotype (%),Fibroblast; [1],0% and 3%
same,Population Mitotic Cells (%),Fibroblast; [1],61% and 52%
same,Population Normal (%),Fibroblast; [1],98% and 95%
same,Population Pyknosed Nuclei (%),Fibroblast; [1],10% and 13%
same,Population Tubulin-Different-Phenotype (%),Fibroblast; [1],18% and 50%
same,Total Cell Count,Fibroblast; [1],130 and 149
same,Population Apoptotic (%),Fibroblast; [2],55% and 31%
same,Population Fragmented Nuclei (%),Fibroblast; [2],17% and 35%
same,Population Healthy Nuclei (%),Fibroblast; [2],72% and 43%
same,Population Hoechst High Intensity Objects (%),Fibroblast; [2],1% and 5%
same,Population Membrane Permeable-Phenotype (%),Fibroblast; [2],0% and 6%
same,Population Mitochondria Different-Phenotype (%),Fibroblast; [2],1% and 0%
same,Population Mitotic Cells (%),Fibroblast; [2],44% and 68%
same,Population Normal (%),Fibroblast; [2],98% and 94%
same,Population Pyknosed Nuclei (%),Fibroblast; [2],10% and 20%
same,Total Cell Count,Fibroblast; [2],89 and 113
same,Population Apoptotic (%),Fibroblast; [3],57% and 53%
same,Population Fragmented Nuclei (%),Fibroblast; [3],20% and 38%
same,Population Healthy Nuclei (%),Fibroblast; [3],68% and 50%
same,Population Hoechst High Intensity Objects (%),Fibroblast; [3],1% and 5%
same,Population Membrane Permeable-Phenotype (%),Fibroblast; [3],0% and 6%
same,Population Mitochondria Different-Phenotype (%),Fibroblast; [3],2% and 6%
same,Population Mitotic Cells (%),Fibroblast; [3],42% and 46%
same,Population Normal (%),Fibroblast; [3],98% and 94%
same,Population Pyknosed Nuclei (%),Fibroblast; [3],10% and 11%
same,Population Tubulin-Different-Phenotype (%),Fibroblast; [3],30% and 48%
same,Total Cell Count,Fibroblast; [3],134 and 139
same,Population Apoptotic (%),Fibroblast; [4],63% and 76%
same,Population Fragmented Nuclei (%),Fibroblast; [4],21% and 44%
same,Population Healthy Nuclei (%),Fibroblast; [4],65% and 44%
same,Population Hoechst High Intensity Objects (%),Fibroblast; [4],3%
same,Population Membrane Permeable-Phenotype (%),Fibroblast; [4],1% and 11%
same,Population Mitochondria Different-Phenotype (%),Fibroblast; [4],3% and 5%
same,Population Mitotic Cells (%),Fibroblast; [4],36% and 23%
same,Population Normal (%),Fibroblast; [4],96%
same,Population Pyknosed Nuclei (%),Fibroblast; [4],12% and 10%
same,Population Tubulin-Different-Phenotype (%),Fibroblast; [4],20% and 55%
same,Total Cell Count,Fibroblast; [4],91 and 126
